Assay results published in ChEMBL document CHEMBL5029189, “Development of a 1,2,4-Triazole-Based Lead Tankyrase Inhibitor: Part II” (J Med Chem, 2021).
Values belong to the molecule of their own block, whether it stands above or below them. Active and inactive are the calls of the source. The rule behind the calls is not given here.

Experiments:
COLO 320DM [1] = test: Inhibition of Wnt/beta-catenin signaling pathway in human COLO 320DM cells assessed as reduction in APCDD1 level qRT-PCR analysis; assay type: cell-based; settings: dose 0.1-100 nM
COLO 320DM [2] = test: Inhibition of Wnt/beta-catenin signaling pathway in human COLO 320DM cells assessed as reduction in DKK1 level qRT-PCR analysis; assay type: cell-based; settings: dose 0.1-100 nM
COLO 320DM [3] = test: Inhibition of Wnt/beta-catenin signaling pathway in human COLO 320DM cells assessed as reduction in AXIN2 level qRT-PCR analysis; assay type: cell-based; settings: dose 0.1-100 nM
COLO 320DM [4] = test: Inhibition of Wnt/beta-catenin signaling pathway in human COLO 320DM cells assessed as reduction in nuclear beta-catenin level at 0.1 to 100 nM by immunoblot analysis; assay type: cell-based; settings: dose 0.1-100 nM
COLO 320DM [5] = test: Inhibition of Wnt/beta-catenin signaling pathway in human COLO 320DM cells assessed as reduction in cytoplasmic beta-catenin level at 0.1 to 100 nM by immunoblot analysis; assay type: cell-based; settings: dose 0.1-100 nM
COLO 320DM [6] = test: Inhibition of Wnt/beta-catenin signaling pathway in human COLO 320DM cells assessed as stabilization of AXIN2 at 0.1 to 100 nM by immunoblot analysis; assay type: cell-based; settings: dose 0.1-100 nM
COLO 320DM [7] = test: Inhibition of Wnt/beta-catenin signaling pathway in human COLO 320DM cells assessed as reduction in NKD1 level qRT-PCR analysis; assay type: cell-based; settings: dose 0.1-100 nM
Salmonella typhimurium [8] = test: Genotoxicity in Salmonella typhimurium TA98 in presence of rat liver S9 fraction by Ames test; assay type: toxicity, organism-based; settings: salmonella enterica subsp. enterica serovar typhimurium
Salmonella typhimurium [9] = test: Genotoxicity in Salmonella typhimurium TA100 in presence of rat liver S9 fraction by Ames test; assay type: toxicity, organism-based; settings: salmonella enterica subsp. enterica serovar typhimurium
[10] = target: T1, Nuclear receptor subfamily 1 group I member 2 (Homo sapiens, UniProt O75469); test: Inhibition of PXR (unknown origin) at 100 uM
T1 sequence (O75469 whole entry): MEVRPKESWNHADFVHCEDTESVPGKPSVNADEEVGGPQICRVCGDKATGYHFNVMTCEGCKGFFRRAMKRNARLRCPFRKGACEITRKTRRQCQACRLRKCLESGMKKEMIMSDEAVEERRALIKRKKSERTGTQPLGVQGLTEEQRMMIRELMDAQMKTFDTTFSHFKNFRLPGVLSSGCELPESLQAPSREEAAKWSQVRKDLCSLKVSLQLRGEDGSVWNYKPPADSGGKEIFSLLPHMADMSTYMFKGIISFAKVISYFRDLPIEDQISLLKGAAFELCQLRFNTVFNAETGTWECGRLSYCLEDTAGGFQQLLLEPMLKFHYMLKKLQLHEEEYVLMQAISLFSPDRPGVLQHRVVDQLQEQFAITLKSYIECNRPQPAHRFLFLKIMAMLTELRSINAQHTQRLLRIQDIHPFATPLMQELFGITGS

COLO 320DM [11] = test: Inhibition of Wnt/beta-catenin signaling pathway in human COLO 320DM cells assessed as stabilization of AXIN1 at 0.1 to 100 nM by immunoblot analysis; assay type: cell-based; settings: dose 0.1-100 nM
COLO 320DM [12] = test: Inhibition of Wnt/beta-catenin signaling pathway in human COLO 320DM cells assessed as effect on TNKS1/2 level by immunoblot analysis; assay type: cell-based; settings: dose 0.1-100 nM
[13] = Apparent permeability across apical to basolateral side in human Caco-2 cells at 10 uM incubated for 120 mins by LC-MS/MS analysis; assay type: ADME, cell-based
[14] = Metabolic stability in human liver microsomes assessed as intrinsic clearance measured per mg protein incubated up to 60 mins in presence of NADPH by UPLC-MS/MS analysis; assay type: ADME, Microsome
[15] = Metabolic stability in mouse liver microsomes assessed as intrinsic clearance measured per mg protein incubated up to 60 mins in presence of NADPH by UPLC-MS/MS analysis; assay type: ADME, Microsome; settings: read-out: CLH
[16] = Inhibition of Wnt/beta-catenin signaling pathway in HEK293T cells incubated for 24 hrs by dual-Glo luciferase assay; assay type: cell-based; settings: Homo sapiens, HEK-293T
Summary of the method: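 Luciferase-based WNT/β-catenin pathway reporter in human HEK293 cells, run as in earlier work with a reference tankyrase inhibitor included. Each concentration tested in triplicate. IC50 derived by curve fitting, with T/F-tests applied to the fit.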

IC50 [10]: Not Active
Compound: CCOc1ccc(-c2nnc([C@H]3C[C@H](NC(=O)c4cccc5nccnc45)C3)n2-c2ccccc2F)nc1
inhibition (COLO 320DM [1]): Dose-Dependent Effect
inhibition (COLO 320DM [2]): Dose-Dependent Effect
inhibition (COLO 320DM [3]): Dose-Dependent Effect
inhibition (COLO 320DM [4]): Active
inhibition (COLO 320DM [5]): Active
inhibition (COLO 320DM [6]): Active
inhibition (COLO 320DM [7]): Dose-Dependent Effect
Activity (Salmonella typhimurium [8]): Non-Toxic
Activity (Salmonella typhimurium [9]): Non-Toxic
inhibition (COLO 320DM [11]): Active
inhibition (COLO 320DM [12]): Dose-Dependent Effect

Papp A→B at 2 h, 10 µM [13]: 39.5 ×10⁻⁶ cm/s
microsomal CLint [14]: < 5 µL/min/mg
microsomal CLint [15]: 27 µL/min/mg
Compound: CCOc1ccc(-c2nnc([C@H]3C[C@H](NC(=O)c4ccccn4)C3)n2-c2ccccc2F)nc1
Activity (Salmonella typhimurium [8]): Non-Toxic
Activity (Salmonella typhimurium [9]): Non-Toxic

Compound: CCOc1ccc(-c2nnc([C@H]3C[C@H](NC(=O)c4ccnc5cc(F)cnc45)C3)n2-c2ccccc2F)nc1
IC50 [16]: 0.17 nM

Compound: CCOc1ccc(-c2nnc([C@H]3C[C@H](NC(=O)c4ccnc5cccnc45)C3)n2-c2ccccc2F)nc1
IC50 [16]: 0.63 nM
